{"source": "ChEMBL document CHEMBL3593182", "about": "“Phytochemical Investigation of the Constituents Derived from the Australian Plant Macropidia fuliginosa” (2015)", "key": {"Streptococcus pyogenes [1]": {"system": "Streptococcus pyogenes", "test": "Antimicrobial activity against Streptococcus pyogenes 345/1 assessed as zone of inhibition at 1639 uM incubated overnight at 37 degC", "assay_type": "functional, organism-based", "in_short": "(§1)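 Pure isolates screened against a panel of five bacteria and one fungus, each at a single concentration within 1639–5230 μM. A commercial antibiotic and antifungal agent were tested in parallel as references. Growth inhibition was recorded as the zone of inhibition.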"}, "Pseudomonas aeruginosa [2]": {"system": "Pseudomonas aeruginosa", "test": "Antimicrobial activity against Pseudomonas aeruginosa ATCC 27853 assessed as zone of inhibition at 1639 uM incubated overnight at 37 degC", "assay_type": "functional, organism-based", "in_short": "as §1"}, "Candida albicans [3]": {"system": "Candida albicans", "test": "Antimicrobial activity against Candida albicans ATCC 10231 assessed as zone of inhibition at 1639 uM incubated overnight at 37 degC", "assay_type": "functional, organism-based", "in_short": "as §1"}, "Escherichia coli [4]": {"system": "Escherichia coli", "test": "Antimicrobial activity against Escherichia coli ATCC 25922 assessed as zone of inhibition at 1639 uM incubated overnight at 37 degC", "assay_type": "functional, organism-based", "in_short": "as §1"}, "Staphylococcus aureus [5]": {"system": "Staphylococcus aureus", "test": "Antimicrobial activity against Staphylococcus aureus ATCC 25923 assessed as zone of inhibition at 1639 uM incubated overnight at 37 degC", "assay_type": "functional, organism-based", "in_short": "as §1"}, "Staphylococcus aureus [6]": {"system": "Staphylococcus aureus", "test": "Antimicrobial activity against methicillin-resistant Staphylococcus aureus 344/2-32 assessed as zone of inhibition at 1639 uM incubated overnight at 37 degC", "assay_type": "functional, organism-based"}, "Staphylococcus aureus [7]": {"system": "Staphylococcus aureus", "test": "Antimicrobial activity against Staphylococcus aureus ATCC 25923 assessed as zone of inhibition at 2762 uM incubated overnight at 37 degC", "assay_type": "functional", "settings": "read-out: IZ", "in_short": "as §1"}, "Candida albicans [8]": {"system": "Candida albicans", "test": "Antimicrobial activity against Candida albicans ATCC 10231 assessed as zone of inhibition at 2762 uM incubated overnight at 37 degC", "assay_type": "functional, organism-based", "in_short": "as §1"}, "Streptococcus pyogenes [9]": {"system": "Streptococcus pyogenes", "test": "Antimicrobial activity against Streptococcus pyogenes 345/1 assessed as zone of inhibition at 2762 uM incubated overnight at 37 degC", "assay_type": "functional", "settings": "read-out: IZ", "in_short": "as §1"}, "Escherichia coli [10]": {"system": "Escherichia coli", "test": "Antimicrobial activity against Escherichia coli ATCC 25922 assessed as zone of inhibition at 2762 uM incubated overnight at 37 degC", "assay_type": "functional, organism-based", "in_short": "as §1"}, "Staphylococcus aureus [11]": {"system": "Staphylococcus aureus", "test": "Antimicrobial activity against methicillin-resistant Staphylococcus aureus 344/2-32 assessed as zone of inhibition at 2762 uM incubated overnight at 37 degC", "assay_type": "functional, organism-based"}, "Pseudomonas aeruginosa [12]": {"system": "Pseudomonas aeruginosa", "test": "Antimicrobial activity against Pseudomonas aeruginosa ATCC 27853 assessed as zone of inhibition at 2762 uM incubated overnight at 37 degC", "assay_type": "functional, organism-based", "in_short": "as §1"}, "Candida albicans [13]": {"system": "Candida albicans", "test": "Antimicrobial activity against Candida albicans ATCC 10231 assessed as zone of inhibition at 3675 uM incubated overnight at 37 degC", "assay_type": "functional, organism-based", "in_short": "as §1"}, "Staphylococcus aureus [14]": {"system": "Staphylococcus aureus", "test": "Antimicrobial activity against Staphylococcus aureus ATCC 25923 assessed as zone of inhibition at 3675 uM incubated overnight at 37 degC", "assay_type": "functional, organism-based", "in_short": "as §1"}, "Streptococcus pyogenes [15]": {"system": "Streptococcus pyogenes", "test": "Antimicrobial activity against Streptococcus pyogenes 345/1 assessed as zone of inhibition at 3675 uM incubated overnight at 37 degC", "assay_type": "functional, organism-based"}, "Pseudomonas aeruginosa [16]": {"system": "Pseudomonas aeruginosa", "test": "Antimicrobial activity against Pseudomonas aeruginosa ATCC 27853 assessed as zone of inhibition at 3675 uM incubated overnight at 37 degC", "assay_type": "functional, organism-based", "in_short": "as §1"}, "Escherichia coli [17]": {"system": "Escherichia coli", "test": "Antimicrobial activity against Escherichia coli ATCC 25922 assessed as zone of inhibition at 3675 uM incubated overnight at 37 degC", "assay_type": "functional, organism-based", "in_short": "as §1"}, "Staphylococcus aureus [18]": {"system": "Staphylococcus aureus", "test": "Antimicrobial activity against methicillin-resistant Staphylococcus aureus 344/2-32 assessed as zone of inhibition at 3675 uM incubated overnight at 37 degC", "assay_type": "functional, organism-based"}, "Staphylococcus aureus [19]": {"system": "Staphylococcus aureus", "test": "Antimicrobial activity against methicillin-resistant Staphylococcus aureus 344/2-32 assessed as zone of inhibition at 3905 uM incubated overnight at 37 degC", "assay_type": "functional, organism-based"}, "Streptococcus pyogenes [20]": {"system": "Streptococcus pyogenes", "test": "Antimicrobial activity against Streptococcus pyogenes 345/1 assessed as zone of inhibition at 3905 uM incubated overnight at 37 degC", "assay_type": "functional", "settings": "read-out: IZ"}, "Staphylococcus aureus [21]": {"system": "Staphylococcus aureus", "test": "Antimicrobial activity against Staphylococcus aureus ATCC 25923 assessed as zone of inhibition at 3905 uM incubated overnight at 37 degC", "assay_type": "functional, organism-based", "in_short": "as §1"}, "Candida albicans [22]": {"system": "Candida albicans", "test": "Antimicrobial activity against Candida albicans ATCC 10231 assessed as zone of inhibition at 3905 uM incubated overnight at 37 degC", "assay_type": "functional, organism-based", "in_short": "as §1"}, "Escherichia coli [23]": {"system": "Escherichia coli", "test": "Antimicrobial activity against Escherichia coli ATCC 25922 assessed as zone of inhibition at 3905 uM incubated overnight at 37 degC", "assay_type": "functional, organism-based", "in_short": "as §1"}, "Pseudomonas aeruginosa [24]": {"system": "Pseudomonas aeruginosa", "test": "Antimicrobial activity against Pseudomonas aeruginosa ATCC 27853 assessed as zone of inhibition at 3905 uM incubated overnight at 37 degC", "assay_type": "functional, organism-based", "in_short": "as §1"}, "Staphylococcus aureus [25]": {"system": "Staphylococcus aureus", "test": "Antimicrobial activity against methicillin-resistant Staphylococcus aureus 344/2-32 assessed as zone of inhibition at 1724 uM incubated overnight at 37 degC", "assay_type": "functional, organism-based"}, "Streptococcus pyogenes [26]": {"system": "Streptococcus pyogenes", "test": "Antimicrobial activity against Streptococcus pyogenes 345/1 assessed as zone of inhibition at 1724 uM incubated overnight at 37 degC", "assay_type": "functional", "settings": "read-out: IZ", "in_short": "as §1"}, "Candida albicans [27]": {"system": "Candida albicans", "test": "Antimicrobial activity against Candida albicans ATCC 10231 assessed as zone of inhibition at 1724 uM incubated overnight at 37 degC", "assay_type": "functional, organism-based", "in_short": "as §1"}, "Escherichia coli [28]": {"system": "Escherichia coli", "test": "Antimicrobial activity against Escherichia coli ATCC 25922 assessed as zone of inhibition at 1724 uM incubated overnight at 37 degC", "assay_type": "functional", "settings": "read-out: IZ", "in_short": "as §1"}, "Pseudomonas aeruginosa [29]": {"system": "Pseudomonas aeruginosa", "test": "Antimicrobial activity against Pseudomonas aeruginosa ATCC 27853 assessed as zone of inhibition at 1724 uM incubated overnight at 37 degC", "assay_type": "functional", "settings": "read-out: IZ", "in_short": "as §1"}, "Staphylococcus aureus [30]": {"system": "Staphylococcus aureus", "test": "Antimicrobial activity against Staphylococcus aureus ATCC 25923 assessed as zone of inhibition at 1724 uM incubated overnight at 37 degC", "assay_type": "functional, organism-based", "in_short": "as §1"}}, "note": "The source made the active and inactive calls. No cut-off for these calls is given here."}
{"molecule": "C[C@@H]1O[C@@H](OC[C@H]2O[C@@H](Oc3c(-c4ccc(O)c(O)c4)oc4cc(O)cc(O)c4c3=O)[C@H](O)[C@@H](O)[C@@H]2O)[C@H](O)[C@H](O)[C@H]1O", "values": [{"measurement": "inhibition zone (IZ)", "setting": "Streptococcus pyogenes [1]", "result": "inactive"}, {"measurement": "inhibition zone (IZ)", "setting": "Pseudomonas aeruginosa [2]", "result": "inactive"}, {"measurement": "inhibition zone (IZ)", "setting": "Candida albicans [3]", "result": "inactive"}, {"measurement": "inhibition zone (IZ)", "setting": "Escherichia coli [4]", "result": "inactive"}, {"measurement": "inhibition zone (IZ)", "setting": "Staphylococcus aureus [5]", "result": "inactive"}, {"measurement": "inhibition zone (IZ)", "setting": "Staphylococcus aureus [6]", "result": "inactive"}]}
{"molecule": "O=Cc1cc(O)c2c(-c3cc(O)cc(O)c3)c(-c3ccc(O)cc3)oc2c1", "values": [{"measurement": "zone of inhibition at 2762 µM", "setting": "Staphylococcus aureus [7]", "result": 1, "unit": "mm"}, {"measurement": "inhibition zone (IZ)", "setting": "Candida albicans [8]", "result": "inactive"}, {"measurement": "zone of inhibition at 2762 µM", "setting": "Streptococcus pyogenes [9]", "result": 1, "unit": "mm"}, {"measurement": "inhibition zone (IZ)", "setting": "Escherichia coli [10]", "result": "inactive"}, {"measurement": "inhibition zone (IZ)", "setting": "Staphylococcus aureus [11]", "result": "inactive"}, {"measurement": "inhibition zone (IZ)", "setting": "Pseudomonas aeruginosa [12]", "result": "inactive"}]}
{"molecule": "O=C1C(O)=Cc2cccc3ccc(-c4ccccc4)c1c23", "values": [{"measurement": "inhibition zone (IZ)", "setting": "Candida albicans [13]", "result": "inactive"}, {"measurement": "inhibition zone (IZ)", "setting": "Staphylococcus aureus [14]", "result": "inactive"}, {"measurement": "inhibition zone (IZ)", "setting": "Streptococcus pyogenes [15]", "result": "inactive"}, {"measurement": "inhibition zone (IZ)", "setting": "Pseudomonas aeruginosa [16]", "result": "inactive"}, {"measurement": "inhibition zone (IZ)", "setting": "Escherichia coli [17]", "result": "inactive"}, {"measurement": "inhibition zone (IZ)", "setting": "Staphylococcus aureus [18]", "result": "inactive"}]}
{"molecule": "O=C1C(c2ccccc2)=Cc2cccc3cccc1c23", "values": [{"measurement": "inhibition zone (IZ)", "setting": "Staphylococcus aureus [19]", "result": "inactive"}, {"measurement": "zone of inhibition at 3905 µM", "setting": "Streptococcus pyogenes [20]", "result": 2, "unit": "mm"}, {"measurement": "inhibition zone (IZ)", "setting": "Staphylococcus aureus [21]", "result": "inactive"}, {"measurement": "inhibition zone (IZ)", "setting": "Candida albicans [22]", "result": "inactive"}, {"measurement": "inhibition zone (IZ)", "setting": "Escherichia coli [23]", "result": "inactive"}, {"measurement": "inhibition zone (IZ)", "setting": "Pseudomonas aeruginosa [24]", "result": "inactive"}]}
{"molecule": "O=C(/C=C/c1ccc(O)cc1)OC[C@H]1O[C@@H](Oc2cc(O)cc3c2C(=O)CC(c2ccc(O)cc2)O3)[C@H](O)[C@@H](O)[C@@H]1O", "note": "(stereo not given in full)", "values": [{"measurement": "inhibition zone (IZ)", "setting": "Staphylococcus aureus [25]", "result": "inactive"}, {"measurement": "zone of inhibition at 1724 µM", "setting": "Streptococcus pyogenes [26]", "result": 1, "unit": "mm"}, {"measurement": "inhibition zone (IZ)", "setting": "Candida albicans [27]", "result": "inactive"}, {"measurement": "zone of inhibition at 1724 µM", "setting": "Escherichia coli [28]", "result": 1, "unit": "mm"}, {"measurement": "zone of inhibition at 1724 µM", "setting": "Pseudomonas aeruginosa [29]", "result": 10, "unit": "mm"}, {"measurement": "inhibition zone (IZ)", "setting": "Staphylococcus aureus [30]", "result": "inactive"}]}
